According to ChEMBL document CHEMBL1142882, “Design, parallel synthesis and SAR of novel urotensin II receptor agonists” (Eur J Med Chem, 2007):
The source made the active and inactive calls. The calls are words filed in the database; no cut-off is given here.

Columns and labels:
Format in all cases: functional, cell-based
Urotensin-2 receptor = molecular target: T1, Urotensin-2 receptor (Homo sapiens, UniProt Q9UKP6); experiment: (§1) Agonist activity at human urotensin-2 receptor transfected in NIH3T3 cells after 5 days by R-SAT assay
T1 sequence (Q9UKP6 whole entry): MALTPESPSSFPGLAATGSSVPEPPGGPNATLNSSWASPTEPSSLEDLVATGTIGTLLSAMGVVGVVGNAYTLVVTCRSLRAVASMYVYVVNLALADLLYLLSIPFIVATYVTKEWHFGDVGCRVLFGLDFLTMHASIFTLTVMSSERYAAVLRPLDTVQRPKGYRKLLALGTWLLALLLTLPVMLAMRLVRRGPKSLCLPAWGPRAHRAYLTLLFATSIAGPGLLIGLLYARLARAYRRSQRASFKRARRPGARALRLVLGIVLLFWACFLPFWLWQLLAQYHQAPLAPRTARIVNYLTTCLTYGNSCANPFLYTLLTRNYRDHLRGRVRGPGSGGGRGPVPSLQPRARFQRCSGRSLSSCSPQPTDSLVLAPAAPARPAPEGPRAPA
Outline: (§2)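 NIH-3T3 cells grown to 80% confluence in DMEM with 10% bovine calf serum and 1% penicillin/streptomycin/glutamine, transfected 18 h with human UII receptor plus β-galactosidase marker, then trypsinized and frozen. Thawed batches were quality-checked with control compound, then incubated with compounds or reference ligands for five days in 5% CO₂. Reporter enzyme activity read at 420 nm.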

[1] = molecular target: T2, Urotensin-2 receptor (Homo sapiens) (UniProt Q9UKP6); experiment: Agonist activity at human urotensin-2 receptor transfected in NIH3T3 cells after 5 days by R-SAT assay relative to urotensin-2; outline: as §2
T2 sequence (whole entry): T1 sequence (Q9UKP6 whole entry)

[2] = molecular target: T2, Urotensin-2 receptor (Homo sapiens); experiment: as §1; outline: as §2

| Compound | EC50 (Urotensin-2 receptor) | Efficacy [1] | other results |
| --- | --- | --- | --- |
| COc1ccc(CCC(=O)NC(CCN(C)C)c2ccc(C)cc2)cc1 (stereo not given) | – | 67% | – |
| CN(C)CCC(NC(=O)Cc1ccc(C(F)(F)F)cc1)c1ccc(Cl)cc1 (stereo not given) | – | 53% | – |
| CN(C)CCC(NC(=O)CCc1ccc(C(F)(F)F)cc1)c1ccc(Cl)cc1 (stereo not given) | – | 73% | – |
| CN(C)CCC(NC(=O)CCc1ccccc1)c1ccc2ccccc2c1 (stereo not given) | – | 107% | – |
| CN(C)CCC(NC(=O)Cc1ccccc1)c1ccc2ccccc2c1 (stereo not given) | – | 121% | – |
| CN(C)CCC(NC(=O)C#Cc1ccccc1)c1ccc(Cl)cc1 (stereo not given) | – | 124% | – |
| CN(C)CCC(NC(=O)Cc1ccccc1)c1ccc(Cl)cc1 (stereo not given) | – | 76% | – |
| CN(C)CCC(NC(=O)C#Cc1ccccc1)c1ccc2ccccc2c1 (stereo not given) | – | 115% | – |
| Cc1ccc(C(CCN(C)C)NC(=O)C#Cc2ccccc2)cc1 (stereo not given) | – | 131% | – |
| Cc1ccc(C(CCN(C)C)NC(=O)Cc2ccccc2)cc1 (stereo not given) | – | 83% | – |
| CN(C)CCC(NC(=O)CCc1ccccc1)c1ccc(Cl)cc1 (stereo not given) | – | 139% | – |
| COc1ccc(CC(=O)NC(CCN(C)C)c2ccc(C)cc2)cc1 (stereo not given) | – | 62% | – |
| Cc1ccc(C(CCN(C)C)NC(=O)Cc2ccc(C(F)(F)F)cc2)cc1 (stereo not given) | – | 25% | – |
| Cc1ccc(C(CCN(C)C)NC(=O)CCc2ccccc2)cc1 (stereo not given) | – | 73% | – |
| Cc1ccc(C(CCN(C)C)NC(=O)CCc2ccc(C(F)(F)F)cc2)cc1 (stereo not given) | – | 60% | – |
| COc1ccc(CC(=O)NC(CCN(C)C)c2ccc(Cl)cc2)cc1 (stereo not given) | – | 65% | – |
| COc1ccc(CCC(=O)NC(CCN(C)C)c2ccc(Cl)cc2)cc1 (stereo not given) | – | 101% | – |
| COc1ccc(CC(=O)NC(CCN(C)C)c2ccc3ccccc3c2)cc1 (stereo not given) | – | – | Activity [2]: inactive; Activity [1]: inactive |

Second part, led by results:

| EC50 (Urotensin-2 receptor) | Efficacy [1] | Compound | other results |
| --- | --- | --- | --- |
| 1410 nM | 113% | COc1ccc(CCC(=O)NC(CCN(C)C)c2ccc3ccccc3c2)cc1 (stereo not given) | – |
| 1550 nM | 97% | Cc1ccc(C(CCN(C)C)NC(=O)/C=C/c2ccccc2)cc1 (stereo not given) | – |
| 513 nM | 99% | COc1ccc(/C=C/C(=O)NC(CCN(C)C)c2ccc(Cl)cc2)cc1 (stereo not given) | – |
| 380 nM | 106% | COc1ccc(/C=C/C(=O)NC(CCN(C)C)c2ccc3ccccc3c2)cc1 (stereo not given) | – |
| 2000 nM | 79% | COc1ccc(/C=C/C(=O)NC(CCN(C)C)c2ccc(C)cc2)cc1 (stereo not given) | – |
| – | 40% | CN(C)CCC(NC(=O)Cc1ccc(C(F)(F)F)cc1)c1ccc2ccccc2c1 (stereo not given) | – |
| 135 nM | 117% | CN(C)CCC(NC(=O)/C=C/c1ccc(C(F)(F)F)cc1)c1ccc2ccccc2c1 (stereo not given) | – |
| 372 nM | 75% | CN(C)CCC(NC(=O)CCc1ccc(C(F)(F)F)cc1)c1ccc2ccccc2c1 (stereo not given) | – |
| – | 116% | CN(C)CCC(NC(=O)/C=C/c1ccccc1)c1ccc2ccccc2c1 (stereo not given) | – |
| 129 nM | 133% | CN(C)CCC(NC(=O)/C=C/c1ccc(C(F)(F)F)cc1)c1ccc(Cl)cc1 (stereo not given) | – |
| – | 128% | CN(C)CCC(NC(=O)/C=C/c1ccccc1)c1ccc(Cl)cc1 (stereo not given) | – |
| 437 nM | 96% | Cc1ccc(C(CCN(C)C)NC(=O)/C=C/c2ccc(C(F)(F)F)cc2)cc1 (stereo not given) | – |
